Measurements published in ChEMBL document CHEMBL1142097, “EthA, a common activator of thiocarbamide-containing drugs acting on different mycobacterial targets” (Antimicrob Agents Chemother, 2007).
Converted amounts (≈) assume the structure as drawn. The source made the active and inactive calls. No cut-off for these calls is given here.

Assays:
[1] = test system: Mycobacterium tuberculosis; test: Antimycobacterial activity against Mycobacterium bovis BCG NCTC 5692 with ethR-knockout mutant; type: functional, variant bovis BCG
Summary of the method: (§1)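 Agar MIC on Middlebrook 7H9 or 7H11 with OADC (ADC substituted for isoxyl-type drugs) plus graded drug levels; serial 10-fold dilutions of actively growing culture plated, incubated 37°C for 10–14 days; MIC = lowest concentration blocking 99% of growth. Recombinant Pasteur strains selected with 25 μg/ml kanamycin; ethR::hyg mutant carries a hygromycin-marked transposon in ethR.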

[2] = Antimycobacterial activity against Mycobacterium bovis BCG str. Pasteur 1173P2 overexpressing ethA gene; type: functional; conditions: Mycobacterium tuberculosis variant bovis BCG; summary of the method: as §1
[3] = test system: Mycobacterium tuberculosis; test: Antimycobacterial activity against Mycobacterium bovis BCG NCTC 5692; type: functional; conditions: Mycobacterium tuberculosis variant bovis BCG; summary of the method: as §1
[4] = Antimycobacterial activity against Mycobacterium bovis BCG str. Pasteur 1173P2 overexpressing ethR gene; type: functional; conditions: Mycobacterium tuberculosis variant bovis BCG; summary of the method: as §1
[5] = test system: Mycobacterium tuberculosis; test: Inhibition of mycolic acid synthesis in Mycobacterium bovis BCG NCTC 5692 with ethR-knockout mutant assessed as incorporation of [2-14C]acetate; type: functional, organism-based; conditions: variant bovis BCG
Summary of the method: (§2)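 Mid-log cultures in Sauton medium exposed to graded drug concentrations (μg/ml) for 16 h at 37°C, then pulsed with 1 μCi/ml [2-14C]acetate for 8 h at 37°C. Cells PBS-washed, hydrolysed with 15% tetrabutylammonium hydroxide at 100°C overnight, methylated with CH3I in CH2Cl2; fatty and mycolic acid methyl esters resolved by TLC and autoradiographed.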

[6] = test system: Mycobacterium tuberculosis; test: Inhibition of oleic acid synthesis in Mycobacterium bovis BCG NCTC 5692 with ethR-knockout mutant assessed as incorporation of [2-14C]acetate; type: functional, organism-based; conditions: variant bovis BCG; summary of the method: as §2
[7] = test system: Mycobacterium tuberculosis; test: Inhibition of oleic acid synthesis in Mycobacterium bovis BCG NCTC 5692 assessed as incorporation of [2-14C]acetate; type: functional, organism-based; conditions: variant bovis BCG; summary of the method: as §2
[8] = test system: Mycobacterium tuberculosis; test: Inhibition of mycolic acid synthesis in Mycobacterium bovis BCG NCTC 5692 assessed as incorporation of [2-14C]acetate; type: functional, organism-based; conditions: variant bovis BCG; summary of the method: as §2

Compound | MIC [1] [µg/mL] | MIC [2] [µg/mL] | MIC [3] [µg/mL] | MIC [4] [µg/mL] | Activity [5] | Activity [6] | Activity [7] | Activity [8]
COc1ccc(/C(C)=N/NC(N)=S)cc1 | 0.25 (≈ 1.12 µM) | 0.25 (≈ 1.12 µM) | 2.5 (≈ 11.2 µM) | 0.5 (≈ 2.24 µM) |  |  |  | 
CC(C)CCSc1ccc(NC(=S)Nc2ccc(SCCC(C)C)cc2)cc1 | 2.5 (≈ 5.78 µM) | 5 (≈ 11.6 µM) | 25 (≈ 57.8 µM) | 40 (≈ 92.4 µM) | Active | Active |  | 
CC(=O)Nc1ccc(/C=N/NC(N)=S)cc1 [AMITHIOZONE] | 0.25 (≈ 1.06 µM) | 0.25 (≈ 1.06 µM) | 2.5 (≈ 10.6 µM) | 2.5 (≈ 10.6 µM) | Active |  | inactive | Active
CCc1cc(C(N)=S)ccn1 [ETHIONAMIDE] | 0.5 (≈ 3.01 µM) | 0.25 (≈ 1.5 µM) | 5 (≈ 30.1 µM) | 10 (≈ 60.2 µM) | Active |  |  | 
NC(=S)N/N=C/c1cccnc1 [NICOTHIAZONE] | 5 (≈ 27.7 µM) | 10 (≈ 55.5 µM) | 25 (≈ 139 µM) | 75 (≈ 416 µM) |  |  |  | 
CC(C)CCOc1ccc(NC(=S)Nc2ccc(OCCC(C)C)cc2)cc1 [TIOCARLIDE] | 0.5 (≈ 1.25 µM) | 0.1 (≈ 0.25 µM) | 1 (≈ 2.5 µM) | 0.25 (≈ 0.624 µM) |  | Active | Active | Active
